Results published in PMC8314423 (Journal of medicinal chemistry, 2018).

Legend:
[1] = target: SOS1-mediated nucleotide exchange on RAS (Homo sapiens, UniProt Q07889); experiment: SOS1-mediated nucleotide exchange assay; assay type: biochemical
[2] = test system: RAS-GTP levels in HeLa cells; experiment: RAS-GTP levels in HeLa cells; assay type: cell-based; conditions: 10 min treatment; for change in RAS-GTP levels: up to 30 μM
Method in brief: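 HeLa (WT KRAS) cells exposed to test compound for 10 min at concentrations up to 30 μM. RAS-GTP levels were measured together with the accompanying pERK1/2 T202/Y204 levels. EGF (50 ng/mL, 5 min) served as the positive control for pathway stimulation. Data are representative of two independent experiments.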

SOS1-mediated nucleotide exchange on RAS, sequence (Q07889 564-1049 limits assumed): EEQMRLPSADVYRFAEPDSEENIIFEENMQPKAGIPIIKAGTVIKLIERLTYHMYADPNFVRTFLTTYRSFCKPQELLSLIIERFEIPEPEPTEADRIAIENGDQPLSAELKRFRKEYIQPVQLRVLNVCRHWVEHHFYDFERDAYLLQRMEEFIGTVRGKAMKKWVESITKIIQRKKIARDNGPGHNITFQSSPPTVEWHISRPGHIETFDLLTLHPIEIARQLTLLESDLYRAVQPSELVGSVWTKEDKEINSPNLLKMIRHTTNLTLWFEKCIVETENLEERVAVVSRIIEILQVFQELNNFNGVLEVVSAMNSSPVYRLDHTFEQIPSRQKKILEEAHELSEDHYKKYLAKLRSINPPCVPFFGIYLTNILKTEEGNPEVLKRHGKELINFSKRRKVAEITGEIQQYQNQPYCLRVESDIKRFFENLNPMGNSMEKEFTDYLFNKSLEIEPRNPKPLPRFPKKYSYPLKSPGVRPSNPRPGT
SOS1-mediated nucleotide exchange on RAS, sequence (P01112 1-166 partner limits assumed): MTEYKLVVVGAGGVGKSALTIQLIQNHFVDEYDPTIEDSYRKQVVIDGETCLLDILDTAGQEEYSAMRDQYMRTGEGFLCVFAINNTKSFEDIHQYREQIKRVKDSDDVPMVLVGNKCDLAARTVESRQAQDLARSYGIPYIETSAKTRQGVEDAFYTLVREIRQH

Compound | change in RAS-GTP levels [2] | other results
Cc1cc2ncn(Cc3ccc(F)c(Cl)c3)c2cc1C [Compound 4, 1-(3-Chloro-4-fluorobenzyl)-5,6-dimethyl-1H-benzo[d]imidazole] |  | nucleotide exchange activation ([1]; in words): negligible nucleotide exchange activation
Cc1cc(Cn2c(N3CCNCC3)nc3ccc(Cl)cc32)cc(C)c1F [Compound 29, 6-Chloro-1-(4-fluoro-3,5-dimethylbenzyl)-2-(piperazin-1-yl)-1H-benzo[d]imidazole] |  | EC50 [1]: < 1000 nM
Cc1cc(Cn2c(N3CCNCC3)nc3c(N4CCN(C)CC4)cc(Cl)cc32)cc(C)c1F [Compound 42, 6-Chloro-1-(4-fluoro-3,5-dimethylbenzyl)-4-(4-methylpiperazin-1-yl)-2-(piperazin-1-yl)-1H-benzo[d]imidazole] | substantial increases in RAS-GTP levels at 10–30 μM | lowest concentration inducing small increases in RAS-GTP [2]: 0.3 µM
Cc1cc(Cn2c(N3CCNCC3)nc3c(-c4cncnc4C)cc(Cl)cc32)cc(C)c1F [Compound 55, 6-Chloro-1-(4-fluoro-3,5-dimethylbenzyl)-4-(4-methylpyrimidin-5-yl)-2-(piperazin-1-yl)-1H-benzo[d]imidazole] | only modest increases in RAS-GTP levels | 
Cc1cc(Cn2c(N3CC4(CNC4)C3)nc3c(-c4cncnc4C)cc(Cl)cc32)cc(C)c1F [Compound 60, 6-Chloro-1-(4-fluoro-3,5-dimethylbenzyl)-4-(4-methylpyrimidin-5-yl)-2-(2,6-diazaspiro[3.3]heptan-2-yl)-1H-benzo[d]imidazole] | only modest increases in RAS-GTP levels | 
Cc1ncncc1-c1cc(Cl)cc2c1nc(N1CC3(CNC3)C1)n2Cc1ccc(F)cc1 [Compound 61, 6-Chloro-1-(4-fluorobenzyl)-4-(4-methylpyrimidin-5-yl)-2-(2,6-diazaspiro[3.3]heptan-2-yl)-1H-benzo[d]imidazole] | only modest increases in RAS-GTP levels | 
Cc1cc(Cn2c(N3CC4(CNC4)C3)nc3c(N4CCN(C)CC4)cc(Cl)cc32)cc(C)c1F [Compound 64, 6-Chloro-1-(4-fluoro-3,5-dimethylbenzyl)-4-(4-methylpiperazin-1-yl)-2-(2,6-diazaspiro[3.3]heptan-2-yl)-1H-benzo[d]imidazole] | substantial increases in RAS-GTP levels at 10–30 μM | lowest concentration inducing small increases in RAS-GTP [2]: 0.3 µM
